1 compound from ChEMBL document CHEMBL2062417, “Biotinylated quercetin as an intrinsic photoaffinity proteomics probe for the identification of quercetin target proteins” (Bioorg Med Chem, 2011) can be followed below.

The subject of assay [1] is Jurkat. Put plainly: Inhibition of heat shock-induced HSP70 expression in human Jurkat cells at 145 uM treated 2 hrs before beat shock challenge measured after 8 hrs by Western blotting. Format: functional, cell-based. The method in brief: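 Jurkat cells (low basal HSP70) got 145 μM compound or DMSO vehicle for 2 h, then a 30 min 43 °C heat shock and 8 h recovery at 37 °C. HSP70 and actin were read by Western blot. Controls were unheated cells and heated cells with no additive.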

Assay [2] addresses Calcium/calmodulin-dependent protein kinase type II subunit beta (Homo sapiens, UniProt Q13554). In words: Inhibition of CAMK2 using autocamtide-2 as substrate after 30 mins by PKLight assay.

pIC50: −log10 of the molar value. Calls of active or inactive are those of the source. No cut-off for these calls is given here.

Chain of Calcium/calmodulin-dependent protein kinase type II subunit beta (Q13554 whole entry): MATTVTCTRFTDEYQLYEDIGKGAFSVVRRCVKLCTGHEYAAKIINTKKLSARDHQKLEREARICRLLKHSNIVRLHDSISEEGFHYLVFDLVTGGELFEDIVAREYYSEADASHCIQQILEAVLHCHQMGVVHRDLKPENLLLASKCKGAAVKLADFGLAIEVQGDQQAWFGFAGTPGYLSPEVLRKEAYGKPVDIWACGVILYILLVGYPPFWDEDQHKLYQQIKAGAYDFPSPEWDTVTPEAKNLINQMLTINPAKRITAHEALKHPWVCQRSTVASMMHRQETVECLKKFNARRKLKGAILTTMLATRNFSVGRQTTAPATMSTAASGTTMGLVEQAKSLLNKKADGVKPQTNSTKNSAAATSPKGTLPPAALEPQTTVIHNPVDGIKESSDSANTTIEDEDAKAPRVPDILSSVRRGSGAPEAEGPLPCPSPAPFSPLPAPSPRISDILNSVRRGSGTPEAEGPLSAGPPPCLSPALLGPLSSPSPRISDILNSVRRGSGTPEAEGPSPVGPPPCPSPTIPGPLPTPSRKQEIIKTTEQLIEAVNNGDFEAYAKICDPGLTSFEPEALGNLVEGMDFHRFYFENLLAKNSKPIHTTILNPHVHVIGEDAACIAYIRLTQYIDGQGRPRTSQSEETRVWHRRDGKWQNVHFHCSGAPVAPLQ

`O=c1c(O)c(-c2ccc(O)c(O)c2)oc2cc(O)cc(O)c12` [QUERCETIN]: the inhibition entry in assay [1] is “Active”. Moreover, the pIC50 in assay [2] is 5.52.
